The source of these data is publication PMC3564407 (The Febs Journal, 2012).

Square brackets hold non-standard residues; d marks the D form. Ends that are not written are not given here. Peptide text beside a SMILES is read from it. pGlu = O=C1CC[C@@H](C(=O)O)N1

By inhibition is commonly meant the relative decrease from the control value, in per cent. Usually Ki stands for the dissociation constant of the complex between target and ligand, obtained from inhibition or displacement.

Data set [1] has as its target T1, Drosophila melanogaster AnCE (Drosophila melanogaster, UniProt Q10714).
T1 sequence (Q10714 18-615): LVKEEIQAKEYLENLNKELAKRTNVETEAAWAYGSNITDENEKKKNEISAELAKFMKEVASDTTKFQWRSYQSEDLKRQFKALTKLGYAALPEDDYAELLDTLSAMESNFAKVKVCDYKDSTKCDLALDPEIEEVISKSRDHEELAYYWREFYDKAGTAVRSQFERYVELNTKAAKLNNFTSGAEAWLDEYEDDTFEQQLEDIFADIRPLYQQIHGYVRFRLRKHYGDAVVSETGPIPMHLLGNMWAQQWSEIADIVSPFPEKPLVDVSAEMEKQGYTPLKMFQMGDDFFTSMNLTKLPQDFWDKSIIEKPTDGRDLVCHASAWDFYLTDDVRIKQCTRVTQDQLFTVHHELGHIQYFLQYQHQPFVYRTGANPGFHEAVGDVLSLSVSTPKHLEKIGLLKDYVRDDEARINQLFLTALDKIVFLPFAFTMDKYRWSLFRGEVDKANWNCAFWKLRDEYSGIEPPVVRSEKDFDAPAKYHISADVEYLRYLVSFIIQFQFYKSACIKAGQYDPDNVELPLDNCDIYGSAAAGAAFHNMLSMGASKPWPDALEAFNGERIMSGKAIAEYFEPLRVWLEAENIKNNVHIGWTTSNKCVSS
Kind of data set: Inhibition of Ang I to Ang II conversion by AnCE. Format: biochemical. The note with it: pH 7.5, read-out: % inhibition of the conversion of Ang I to Ang II. In outline: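 Recombinant D. melanogaster AnCE expressed in P. pastoris and purified by hydrophobic interaction and size-exclusion chromatography; diluted to 250 ng·μL−1 in reaction buffer containing 0.1 mg·mL−1 BSA. Reaction buffer is 0.1 m Hepes pH 7.5, 10 μm ZnSO4, 0.15 m NaCl, with Ang I (100 μm final) as substrate. Ang I consumption was quantified by HPLC-UV at 214 nm without and with 100 μm (initial) Ang II.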

Data set [2] addresses T1, Drosophila melanogaster AnCE. The note with it: ref [17]; cited from earlier work.
A further data set deals with ACE N- and C-domains. Conditions: mice; ref [7],[8]; cited from earlier work.
Data set [3] addresses T1, Drosophila melanogaster AnCE. Nature of the data set: Inhibition of AnCE with Abz-YRK. In kind it is biochemical.
Another data set deals with ACE N-domain. Conditions: ref [9],[10]; cited from earlier work.

Consider `CC[C@H](C)[C@H](NC(=O)[C@H](Cc1ccc(O)cc1)NC(=O)[C@@H](NC(=O)[C@H](CCCNC(=N)N)NC(=O)[C@@H](N)CC(=O)O)C(C)C)C(=O)N[C@@H](Cc1c[nH]cn1)C(=O)N1CCC[C@H]1C(=O)N[C@@H](Cc1ccccc1)C(=O)O` [Ang II, angiotensin II], for which, in data set [1], the inhibition at 100 µM was found to be 73%.

Turning to RPPGFSPFR [BK, bradykinin], the “cleavage by AnCE” value in data set [2] is listed as “inactivates BK”. For the same compound, the “cleavage efficiency by ACE domains” value with ACE N- and C-domains was “cleaved with similar efficiency by both domains”.

As to `CC[C@H](C)[C@H](NC(=O)[C@H](CCCCN)NC(=O)[C@@H]1CCCN1C(=O)[C@H](CCCNC(=N)N)NC(=O)[C@@H]1CCCN1C(=O)[C@@H]1CCCN1C(=O)[C@H](CC(C)C)NC(=O)CNC(=O)[C@@H]1CCC(=O)N1)C(=O)N1CCC[C@H]1C(=O)N1CCC[C@H]1C(=O)O` [BPPb, bradykinin-potentiating peptide-b] ([pGlu]GLPPRPKIPP-OH), in data set [3], the Ki came to 107 µM.

On to N-acetyl Ser–Asp–Lys–Pro, for which, in the data set with ACE N-domain, the “degradation by ACE domain” value was “the N-domain is solely responsible”.

In the case of DRVYIHPFHL [Ang I, angiotensin I], the “cleavage by AnCE” value in data set [2] is reported as “converts Ang I to Ang II”. In the data set with ACE N- and C-domains, the “in vivo conversion to Ang II by ACE domain” value is “the C-domain is primarily responsible”.
